Compound activity: PubChem, several laboratories
Yeast lifespan up: compounds extending yeast replicative lifespan, primary screen, S. cerevisiae, OD615 | S. cerevisiae growth with nicotinamide; deaD strain in restrictive glucose medium | inhibition of the nicotinamide effect, % at 10 µM | 130,000 compounds, 0.68% hits | AID 775, 2007;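 active = inhibition above a set limit, placed 3 SD over the median of all compounds, cut at about 26% in these data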;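 also: 0% = nicotinamide-treated wells and 100% = cells grown without nicotinamide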
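Assay system: DeaD-strain S. cerevisiae. Medium: CSMM-D glucose medium, restrictive. Reagent: nicotinamide, 1.5 mM, co-present with compound. Compound: 10 µM single point, 0.25% DMSO. Schedule: culture preincubation 4 h, compound exposure 48 h, both 30 °C. Detection: absorbance at 615 nm.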
Efa HMGR inh: inhibitors of E. faecalis class II HMGR, primary screen, biochemical, Enterococcus faecalis. 190,000 compounds, 0.41% hits. inhibition, % at 10 µM. purified E. faecalis HMGR, NADPH absorbance 340 nm kinetic. HMG-CoA reductase (Enterococcus faecalis, mvaE);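 active = inhibition above a set limit, the median over all tested compounds plus 3 SD, cut at about 9.5% in these data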;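 also: enzyme runs in reverse so mevalonate oxidation gives rising NADPH absorbance; 0% = complete reaction with DMSO and 100% = background rate lacking mevalonate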
BB579 growth dn: growth inhibitors of yeast BB579 in restrictive medium, primary screen, yeast lifespan-shortening project, S. cerevisiae; OD615, 48 h; 140,000 compounds, 0.51% hits; inhibition, % at 10 µM; AID 804, 2007;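 active = inhibition above a set limit, 3 SD over the mean compound inhibition, cut at about 44% in these data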
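controls = amphotericin B 10 µg/mL, positive | assay system = DeaD yeast strain BB579 | schedule = 48 h compound exposure at 30 °C after 4 h preincubation | detection = OD615 turbidity measurement | medium = restrictive CSMM-D medium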
Rad51 HR inh: human RAD51 strand exchange inhibitors, primary screen, biochemical, fluorescence. 200,000 compounds, 0.085% hits. AID 1385, 2008. inhibition, % at 10 µM. hRad51 DNA strand exchange, fluorescence dequenching;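 active = inhibition above 40% at the single screening dose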;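 also: 0% = DMSO control wells and 100% = blanks with heterologous ssDNA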
Target sequence (Q06609 whole entry, looked up): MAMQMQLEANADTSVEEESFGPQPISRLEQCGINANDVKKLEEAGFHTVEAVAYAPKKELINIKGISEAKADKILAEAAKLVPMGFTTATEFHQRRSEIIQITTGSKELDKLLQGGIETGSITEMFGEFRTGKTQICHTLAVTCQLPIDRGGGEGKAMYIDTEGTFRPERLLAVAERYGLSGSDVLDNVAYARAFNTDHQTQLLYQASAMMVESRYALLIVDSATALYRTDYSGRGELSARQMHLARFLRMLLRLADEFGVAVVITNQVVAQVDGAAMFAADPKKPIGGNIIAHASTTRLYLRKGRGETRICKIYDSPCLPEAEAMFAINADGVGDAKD
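Test system: preformed human Rad51 ssDNA filaments. Compound dosing: single dose, 10 µM final compound. Incubation: filaments 15 min 37 °C, then compound 30 min. Technique: FRET fluorescence dequenching, excitation 485 nm, emission 520 nm. Read-out basis: percent inhibition from fluorescence, normalised to plate control and blank means. Benchmarks: plate controls and plate blanks.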
Arbovirus anti: antivirals against arbovirus infection, primary screen, cell-based, full library, 10K replicate subset. AID 1251, 2008. inhibition, % at 10 µM. arbovirus infection cell-based antiviral screen. 200,000 compounds, 0.37% hits; in the data active = inhibition above about 30%
Measles CPE: compounds protecting cells from measles virus cytopathic effect, primary screen, measles RdRp inhibitor project, single point, MLSMR library, absorbance; protection (pct of control), % at 4 µM; 140,000 compounds, 1.5% hits; Measles virus-infected cells, CPE protection; in the data active = protection mostly above about 24%, no sharp cut-off; inactive = mostly below about 26%
Numbers without * were called inactive; . = no result shown. In the library only some 2.4% were active in any assay of this set; here they are far more common.

SMILES | Yeast lifespan up | Efa HMGR inh | BB579 growth dn | Rad51 HR inh | Arbovirus anti | Measles CPE
COc1ccc(Cl)cc1NC(=O)CN(c1ccccc1)S(=O)(=O)N(C)C | 8 | 17* | -17 | -8 | -2 | 17
O=Cc1c(Sc2ccccc2)nc2ccccn2c1=O | -19 | -2 | 65* | -11 | -23 | 7
CCN(Cc1ccncc1)C(=O)CCc1nnc(CCC2CCCCC2)o1 | . | 12* | . | -6 | 4 | .
O=c1c2c3c(sc2nc2n1CCCC2)CCC3 | -10 | -4 | -5 | 2 | -8 | 36*
C#CCOCCOCCOCCNc1nc(N2CCN(C(=O)C([C@@H](C)CC)n3cc(C(N)COC(=O)C(F)(F)F)nn3)CC2)nc(N2CCN(C(=O)C([C@@H](C)CC)n3cc(C(N)CC(C)C)nn3)CC2)n1 (some centres not stated) | . | . | . | 0 | . | .
N#CSCC(=O)c1cccc2ccccc12 | 0 | 1 | 84* | . | -9 | 9
CCc1ccccc1Nc1nc(N)nc(COC(=O)c2cccn2C)n1 | -24 | -9 | -27 | 8 | 2 | 78*
Cc1cccc(NNC(N)=S)c1C | . | 10* | . | . | -6 | .
COC(=O)C1CCN(C(c2cc(OC)c(OC)c(OC)c2)c2sc3nc(C)nn3c2O)CC1 (configuration not stated) | -9 | -7 | 17 | -2 | 4 | 34*
CCNC(=O)CN(c1ccc(CC)cc1)S(C)(=O)=O | -7 | -11 | 3 | 8 | 46* | 2
COc1cc(-c2nc3ccc4ccccc4c3c3c2CCC3)ccc1O | -9 | -1 | 85* | -5 | -32 | 7
Cn1cnnc1Sc1ccc(C(=O)NCCC(c2ccccc2)c2ccccc2)cc1[N+](=O)[O-] | 4 | -3 | -42 | . | -1 | 11
COc1ccc(Cl)cc1C(=O)Nc1nnn(C)n1 | -9 | -3 | -37 | 3 | 6 | 17
COCCn1c(SCC#N)nnc1-c1ccc(OC)cc1 | . | 13* | -42 | -3 | 0 | 11
CCN(Cc1ccncc1)C(=O)CCc1nnc(CCc2ccccc2OC)o1 | . | -10 | . | 7 | -1 | .
COCCn1c(C)cc(C(=O)CSc2cc(C)c3ccccc3n2)c1C | 5 | -8 | -1 | -6 | 31* | 4
COc1cccc(NC(=O)N2CCCC2)c1 | . | -6 | . | 43* | 8 | .
C=C(C)CN(CC)C(=O)CCc1nnc(CCc2c[nH]c3ccccc23)o1 | . | -4 | . | . | -2 | .
Clc1cccc(-c2cc3nc4c(c(NCc5ccco5)n3n2)CCCC4)c1 | -12 | 1 | -2 | -2 | 34* | 5
Cn1c(N)c(C(=O)COC(=O)c2cc(S(=O)(=O)N3CCCCC3)ccc2Cl)c(=O)n(C)c1=O | 2 | -4 | -40 | . | 14 | 27*
Cc1cccc(Oc2nc(CN3CCOCC3)nc3sc4c(c23)CCCC4)c1 | 33* | -5 | -28 | -4 | -28 | 8
CN(CC(=O)Nc1ccc(F)cc1)C(=O)COc1ccc(C(=O)c2ccccc2)cc1 | -6 | 1 | -18 | -2 | 5 | .
Cc1ccc(C(=O)COC(=O)CCc2nc3ccccc3[nH]c2=O)cc1C | -20 | -2 | -40 | 7 | 4 | 17
Cc1nc2ccccc2nc(C)c1=NO | 6 | -2 | -26 | -3 | 7 | -2
CC(=O)c1ccc(N2CCN(C(=O)c3ccc4c(Cl)c5c(nc4c3)CCCC5)CC2)cc1 | . | -1 | . | 1 | -12 | .
SMILES | Yeast lifespan up | Efa HMGR inh | BB579 growth dn | Rad51 HR inh | Arbovirus anti | Measles CPE
C/C=C/Cn1c(N2CCCCCC2)nc2c1c(=O)[nH]c(=O)n2C | 137* | -3 | 6 | . | 5 | 8
CCCN(CCC)C(=O)CSc1nc2c(sc(=S)n2-c2ccc(OCC)cc2)c(=O)[nH]1 | . | -3 | . | 22 | 42* | .
COc1ccc(N(CC(=O)NN=C2CCCC2)S(=O)(=O)c2ccccc2)cc1 | -15 | -2 | -19 | -13 | 0 | 44*
Cc1ccc2oc(-c3ccc(C)c(NC(=S)NC(=O)c4cccs4)c3)nc2c1 | 2 | -6 | -38 | 4 | -30 | 59*
CCC(C)(C)n1nnnc1C(c1ccc(OC)c(OC)c1)N1CCN(c2ccc(F)cc2)CC1 (configuration not stated) | -4 | 4 | -3 | -4 | 9 | 8
COC(=O)c1ccccc1NC(=O)CN1CCC(NC(=O)c2ccccc2C)CC1 | -5 | -2 | -20 | -5 | 83* | 6
COc1ccc(CN2C(=O)/C(=C/c3ccncc3)SC2=S)cc1 | 48* | -3 | -33 | -7 | -40 | 3
COc1cc2cc(CN(Cc3cccs3)C(=S)Nc3ccc(C)cc3)c(=O)[nH]c2cc1OC | 6 | 1 | -13 | . | 13 | 30*
Clc1ccccc1-c1ncnc2ccc(Br)cc12 | . | -1 | . | 17 | -5 | .
CCN(CC)S(=O)(=O)c1ccc(C(=O)/C=C/c2ccc(-c3ccc([N+](=O)[O-])cc3)o2)cc1 | . | . | . | -29 | . | .
COc1ccc(-c2cc(-c3ccc(OC)c(OC)c3)n[nH]2)c(O)c1 | -12 | -1 | -11 | -1 | 32* | 13
CCCOc1ccccc1N/C(=N/c1nc(C)cc(C)n1)NC(=O)COc1ccc(OC)cc1 | 0 | 0 | -22 | 97* | 9 | 5
CCCNC(=O)c1ccc(C2SCC(=O)N2CCc2ccccc2)cc1 (configuration not stated) | 9 | 1 | -36 | 4 | 3 | 9
Cc1cc(C)c(S(=O)(=O)N(CC(=O)N2CCOCC2)C2CCCCC2)c(C)c1 | -7 | 3 | -18 | -1 | -9 | 9
CCCCNC(=O)c1ccccc1NC(=O)CCSc1ccccc1 | -11 | 15* | -23 | -7 | 6 | 9
Cc1ccc(C(C(=O)Nc2ccc(C(C)C)cc2)N(C)C(=O)c2ccc(=O)[nH]c2)cc1 (configuration not stated) | . | -1 | . | . | 9 | .
COc1ccc2c(c1)C(C)CC(C)(C)N2C(=O)NC1CCCCC1 (configuration not stated) | 27* | 1 | -40 | . | -3 | 3
Cc1cc2nc3c(nc2cc1C)C1(C(=O)O)CCC3(C)C1(C)C (configuration not stated) | 30 | 1 | -4 | 40* | 8 | 8
COc1ccc(CNC(=O)C2CCN(c3nc(OC)nc(OC)n3)CC2)cc1 | 90* | -2 | -37 | -11 | 1 | 15
O=C(NNC(=O)c1cccs1)c1ccc(Cl)c([N+](=O)[O-])c1 | -4 | -1 | -14 | -8 | 2 | 8
CC(C)CC1(C)NC(=O)N(CC(=O)Nc2cccc(S(=O)(=O)N(C)c3ccccc3)c2)C1=O (configuration not stated) | . | -5 | . | 19 | -3 | .
